This is an account of results in ChEMBL document CHEMBL3407383, “Design, synthesis and biological profile of new inhibitors of multidrug resistance associated proteins carrying a polycyclic scaffold” (Eur J Med Chem, 2015).

The target of data set [1] is T1, Multidrug resistance protein 1/Multidrug resistance associated protein 1 (Homo sapiens, UniProt P33527+P08183). Put plainly: Inhibition of MDR1/MRP1 overexpressed in doxorubicin-resistant human HL60R cells assessed as DXR accumulation at 10 uM incubated for 2 hrs prior to DXR challenge measured after 2 hrs by fluorescence assay relative to control. It counts as cell-based. In outline:
(§1)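 HL60 and HL60R cells (2.5 × 10^5 cells/mL) preincubated 2 h with compound, then 2 h with 10 µM DXR. Washed twice in cold PBS, resuspended at 1 × 10^6 cells/mL. Anthracycline fluorescence read immediately by flow cytometry (excitation 488 nm, emission 600 nm, log scale). Mean ± SD, ≥3 independent experiments; one-way ANOVA versus HL60R.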

Data set [2] concerns HL60R. The experiment in a line: Potentiation of doxorubicin-induced cytotoxicity in human HL60R cells assessed as impairment of cell growth at 10 uM incubated for 2 hrs prior to doxorubicin challenge measured up to 24 hrs by trypan blue staining-based haemocytometry. It counts as functional. In outline:
(§2)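 HL60R cells seeded at 1.5 × 10^5 cells/mL; after 24 h, exposed to compound (10 µM) for 2 h, then 10 µM DXR added. Viable cells counted by Trypan Blue exclusion in a Bürker haemocytometer at 24 and 48 h. Mean ± SD, at least three independent experiments.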

Data set [3] deals with HL60R. The experiment in a line: Potentiation of doxorubicin-induced cell cycle arrest in human HL60R cells assessed as accumulation at G2/M phase at 10 uM after 24 hrs by propidium iodide staining-based flow cytometry. Type of data set: functional. An outline of the steps:
(§3)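 HL60R cells treated with compound plus 10 µM DXR for 24 and 48 h. Fixed in 70% ice-cold ethanol at -20 °C overnight, stained with PI 5 µg/mL plus DNase-free RNase A 10 µg/mL in PBS, 30 min at 37 °C in the dark. PI red fluorescence acquired on a linear scale at 600 nm by flow cytometry.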

Data set [4] is described as follows: Cytotoxicity against human HL60 cells assessed as effect on cell cycle at 10 uM. It counts as cell-based. The following applies: hl-60, 10 µM.
Data set [5] is described as follows: Cytotoxicity against human HL60 cells assessed as cell viability at 10 uM by MTT assay. It counts as cell-based. The following applies: hl-60, 10 µM. In general terms: Formazan colour is commonly taken as a measure of viable cells.
Data set [6] addresses T2, ATP-dependent translocase ABCB1 (Homo sapiens, UniProt P08183). Put plainly: Reversal of human MDR1-mediated drug efflux in mouse L5178 cells using rhodamine 123 as substrate assessed as fluorescence activity ratio at 40 uM incubated for 10 mins prior to substrate addition measured after 20 mins by FACScan flow cytometry relative to control. It counts as cell-based. The following applies: l5178, 20 min. For orientation: In flow cytometry, cells or beads pass a laser one at a time.

Data set [7] in a line: Lipophilicity, log P of the compound. The following applies: octanol/water. It counts as physicochemical.
Data set [8] is described as follows: Cytotoxicity against human HL60R cells assessed as cell viability at 10 uM by MTT assay. Type of data set: cell-based.
In data set [9] the test system is HL60R. Put plainly: Potentiation of doxorubicin-induced cytotoxicity in human HL60R cells assessed as restart of cell growth at 10 uM incubated for 2 hrs prior to doxorubicin challenge measured after 24 hrs by trypan blue staining-based haemocytometry relative to control. It counts as functional. In outline:
as §2

For data set [10], the target named is T2, ATP-dependent translocase ABCB1. The experiment in a line: Reversal of human MDR1-mediated drug efflux in mouse L5178 cells using rhodamine 123 as substrate assessed as fluorescence activity ratio at 4 uM incubated for 10 mins prior to substrate addition measured after 20 mins by FACScan flow cytometry relative to control. The following applies: l5178, 20 min. Type of data set: cell-based.

Data set [11] can be described thus: Cytotoxicity against human HL60R cells assessed as effect on cell cycle at 10 uM. Type of data set: cell-based.
Data set [12] addresses T1, Multidrug resistance protein 1/Multidrug resistance associated protein 1. Put plainly: Activity at human MDR1/MRP1 overexpressed in doxorubicin-resistant human HL60R cells assessed as ATP consumption at 10 uM after 2 hrs by luminescence assay (reference value: 6350 +/- 303 RLU). Type of data set: cell-based. An outline of the steps:
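HL60R cells at 2.5 × 10^5 cells/mL exposed to 10 µM compound (DMSO solution) for 2 h at 37 °C, 5% CO2; washed twice in cold PBS, resuspended at 1 × 10^6 cells/mL. 1 × 10^5 cells lysed in swab by 20 s agitation; ATP read by luciferase/d-luciferin bioluminescence on a luminometer.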

The test system of data set [13] is HL60R. The experiment in a line: Potentiation of doxorubicin-induced cell cycle arrest in human HL60R cells assessed as exit from mitosis at 10 uM after 48 hrs by propidium iodide staining-based flow cytometry. Type of data set: functional. In outline:
as §3

For data set [14], the target named is T1, Multidrug resistance protein 1/Multidrug resistance associated protein 1. The experiment in a line: Inhibition of MDR1/MRP1 overexpressed in doxorubicin-resistant human HL60R cells assessed as DXR accumulation at 0.4 uM incubated for 2 hrs prior to DXR challenge measured after 2 hrs by fluorescence assay relative to control. It counts as cell-based. An outline of the steps: as §1

Data set [15] concerns HL60R. Put plainly: Potentiation of doxorubicin-induced cytotoxicity in human HL60R cells at 10 uM incubated for 2 hrs prior to doxorubicin challenge measured after 24 to 48 hrs by trypan blue staining-based haemocytometry. Type of data set: functional, cell-based. In outline:
as §2

Data set [16] deals with HL60R. Put plainly: Potentiation of doxorubicin-induced cell cycle arrest in human HL60R cells assessed as accumulation at G0/G1 phase at 10 uM after 24 hrs by propidium iodide staining-based flow cytometry. Type of data set: functional. An outline of the steps: as §3
Data set [17] addresses T2, ATP-dependent translocase ABCB1. The experiment in a line: Reversal of human MDR1-mediated drug efflux in mouse L5178 cells using rhodamine 123 as substrate assessed as fluorescence activity ratio at 0.4 uM incubated for 10 mins prior to substrate addition measured after 20 mins by FACScan flow cytometry relative to control. The following applies: l5178, 20 min. Type of data set: cell-based. In outline: (§4)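 L5178 MDR1-transfected and parental mouse lymphoma cells at 2 × 10^6/mL in serum-free McCoy's 5A. Preincubated with compound (0.4–40 µM) for 10 min at room temperature, then rhodamine-123 (5.2 µM final) added for 20 min at 37 °C; washed twice, resuspended in PBS, read by flow cytometry. Verapamil as positive control. R = (MDR treated/MDR control)/(parental treated/parental control).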

The target is the same in data set [18]. The experiment in a line: Reversal of human MDR1-mediated drug efflux in mouse L5178 cells using rhodamine 123 as substrate assessed as fluorescence activity ratio at 0.8 uM incubated for 10 mins prior to substrate addition measured after 20 mins by FACScan flow cytometry relative to control. It counts as cell-based. The following applies: l5178, 20 min. An outline of the steps: as §4

The target is the same in data set [19]. The experiment in a line: Reversal of human MDR1-mediated drug efflux in mouse L5178 cells using rhodamine 123 as substrate at 40 uM incubated for 10 mins prior to substrate addition by FACScan flow cytometry relative to verapamil. It counts as cell-based. The following applies: l5178, 10 min. An outline of the steps:
as §4

A short description of data set [20]: Cell cycle arrest in human HL60R cells assessed as exit from mitosis at 10 uM after 24 hrs by propidium iodide staining-based flow cytometry. It counts as functional. An outline of the steps: as §3
The subject of data set [21] is HL60R. Put plainly: Induction of apoptosis in human HL60R cells assessed as nuclear fragmentation at 10 uM after 48 hrs by […] staining-based fluorescence microscopy.
For data set [22], the system named is HL60R. The experiment in a line: Induction of apoptosis in human HL60R cells assessed as chromatin condensation at 10 uM after 48 hrs by […] staining-based fluorescence microscopy. It counts as functional, cell-based. In outline: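 HL60R cells co-treated 48 h with 10 µM compound plus 10 µM DXR. Cytospun onto slides (150 g, 5 min), PBS-washed, fixed in 4% paraformaldehyde, permeabilized with 0.5% Triton X-100 for 5 min at 4 °C, stained with Hoechst 0,1 mg/mL. Nuclear morphology examined by fluorescence microscopy.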

Data set [23] can be described thus: Cell cycle arrest in human HL60R cells assessed as accumulation at G2/M phase at 10 uM after 24 hrs by propidium iodide staining-based flow cytometry. Type of data set: functional. In outline: as §3
Data set [24] has as its system HL60R. Put plainly: Potentiation of doxorubicin-induced cytotoxicity in human HL60R cells at 10 uM incubated for 2 hrs prior to doxorubicin challenge measured after 24 hrs by trypan blue staining-based haemocytometry. Type of data set: functional, cell-based. In outline: as §2

Activity calls are given as the source filed them. The calls are words filed in the database; no cut-off is given here.

T2 sequence (P08183 whole entry): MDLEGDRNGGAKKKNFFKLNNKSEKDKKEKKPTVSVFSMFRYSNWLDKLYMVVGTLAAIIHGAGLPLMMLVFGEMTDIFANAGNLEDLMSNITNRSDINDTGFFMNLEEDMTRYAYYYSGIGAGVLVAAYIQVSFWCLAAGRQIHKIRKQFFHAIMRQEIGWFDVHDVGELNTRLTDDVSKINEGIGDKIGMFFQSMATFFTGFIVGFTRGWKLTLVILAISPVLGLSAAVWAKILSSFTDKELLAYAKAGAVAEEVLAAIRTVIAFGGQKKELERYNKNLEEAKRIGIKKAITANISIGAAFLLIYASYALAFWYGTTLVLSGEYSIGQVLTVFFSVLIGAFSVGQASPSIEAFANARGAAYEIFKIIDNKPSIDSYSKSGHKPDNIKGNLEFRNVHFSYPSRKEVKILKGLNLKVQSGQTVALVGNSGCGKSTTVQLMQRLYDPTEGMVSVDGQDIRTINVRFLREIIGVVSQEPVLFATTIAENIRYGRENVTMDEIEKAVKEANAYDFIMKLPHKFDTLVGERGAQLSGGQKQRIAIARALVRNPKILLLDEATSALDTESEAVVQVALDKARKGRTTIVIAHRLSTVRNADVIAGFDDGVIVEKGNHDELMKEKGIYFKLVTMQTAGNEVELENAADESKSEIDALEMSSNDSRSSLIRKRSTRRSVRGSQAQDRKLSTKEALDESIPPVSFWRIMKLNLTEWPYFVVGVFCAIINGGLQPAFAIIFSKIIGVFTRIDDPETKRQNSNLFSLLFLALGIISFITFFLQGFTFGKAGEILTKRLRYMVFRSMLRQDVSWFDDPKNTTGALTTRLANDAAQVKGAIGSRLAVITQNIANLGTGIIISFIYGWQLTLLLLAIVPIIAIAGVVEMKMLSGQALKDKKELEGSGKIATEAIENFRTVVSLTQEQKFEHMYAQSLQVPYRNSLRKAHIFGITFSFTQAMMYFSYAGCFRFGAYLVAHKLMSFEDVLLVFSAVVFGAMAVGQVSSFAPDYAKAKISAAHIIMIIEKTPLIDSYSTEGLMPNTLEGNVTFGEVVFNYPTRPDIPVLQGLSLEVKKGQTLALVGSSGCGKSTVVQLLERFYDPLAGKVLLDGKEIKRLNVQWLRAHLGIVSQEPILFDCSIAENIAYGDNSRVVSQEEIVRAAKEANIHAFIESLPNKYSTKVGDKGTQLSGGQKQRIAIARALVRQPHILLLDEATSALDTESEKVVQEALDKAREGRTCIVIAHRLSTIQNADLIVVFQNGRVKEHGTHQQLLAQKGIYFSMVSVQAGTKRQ

Consider `C#CCN1C(=O)[C@@H]2[C@H]3c4ccccc4[C@H](c4ccccc43)[C@@H]2C1=O`, for which the “inhibition (INH)” value in data set [1] is “Not Active”.
For the compound `CN1CCN(CC#CCN2C(=O)[C@@H]3[C@H]4c5ccccc5[C@H](c5ccccc54)[C@@H]3C2=O)CC1`, the outcome in the data set on HL60R [2] and in the data set on HL60R [3] was Active. In addition, the “inhibition (INH)” value in data set [1] and in data set [14] was “Not Active” throughout. For the same compound, the Activity entry in [4], in data set [5], in [8] and in [11] was “Non-toxic” each time. For the same compound, the Ratio in [6] stood at 64.74; in data set [10], 9.59. In addition, the logP (in general, the decadic logarithm of the partition coefficient of the neutral form, usually between octanol and water) in data set [7] stood at 2.54. The outcome in the data set with HL60R [9] and in the data set on HL60R [13] was inactive. For the same compound, in data set [12], the RLU is 3429.
Regarding `O=C1[C@@H]2[C@H]3c4ccccc4[C@H](c4ccccc43)[C@@H]2C(=O)N1CC#CCN1CCN(C(c2ccc(F)cc2)c2ccc(F)cc2)CC1`, the “inhibition (INH)” value in [1] is listed as “Active”; in data set [14], “Not Active”. In addition, the Activity result in data set [4], in data set [5], in data set [8] and in data set [11] was “Non-toxic” throughout. Besides, the result in the data set with HL60R [15] and in the data set with HL60R [16] was Active. Further, the Ratio in [17] is given as 5.19; in data set [6], 33.38; in data set [18], 8.22; in data set [10] it was 28.27. In addition, the logP in data set [7] was found to be 6.3. The RLU in [12] is recorded as 4276.
As for `O=C1[C@@H]2[C@H]3c4ccccc4[C@H](c4ccccc43)[C@@H]2C(=O)N1CC#CCN1CCN(c2ccccc2)CC1`, the result with HL60R [2] and in the data set on HL60R [3] was Active. Besides, the “inhibition (INH)” value in [1] and in [14] was “Not Active” in each case. The Ratio is 2 in data set [19], 11.52 in [6] and 7.56 in data set [10]. The Activity result in data set [4], in data set [5], in data set [8] and in data set [11] was “Non-toxic” each time. In data set [7], this compound displayed a logP of 2.54. Also, the outcome in the data set with HL60R [9] and with HL60R [13] was inactive. Further, the RLU in data set [12] is 3650.
`COc1cccc2c1C(=O)c1c(O)c3c(c(O)c1C2=O)C[C@@](O)(C(=O)CO)C[C@@H]3O[C@H]1C[C@H](N)[C@H](O)[C@H](C)O1`: the result in data set [20] was inactive. In addition, the outcome (in the data set with HL60R [21]; in the data set on HL60R [22]; in [23]) was Active.
Regarding `O=C1[C@@H]2[C@H]3c4ccccc4[C@H](c4ccccc43)[C@@H]2C(=O)N1CC#CCN1CCN(Cc2ccccc2)CC1`, the “inhibition (INH)” value in data set [1] was “Active”; in data set [14], “Not Active”. Besides, the Ratio in [19] was 15; in data set [17] it was 2.62; in data set [6], 85.46; in data set [18] it was 7.76; in [10] it was 54.832. For the same compound, the Activity result in [4], in data set [5], in data set [8] and in data set [11] was “Non-toxic” each time. The result in the data set on HL60R [15] and with HL60R [16] was Active. For the same compound, the logP in data set [7] amounted to 2.54. In addition, the RLU in [12] was determined as 3957.
Take `O=C1[C@@H]2[C@H]3c4ccccc4[C@H](c4ccccc43)[C@@H]2C(=O)N1CC#CCN1CCC(n2c(=O)[nH]c3ccccc32)CC1`: the “inhibition (INH)” value in data set [1] and in data set [14] was “Not Active” each time. For the same compound, the result with HL60R [3] and in the data set on HL60R [24] was Active. The Activity entry in data set [4], in data set [5], in [8] and in data set [11] was “Non-toxic” in each case. The Ratio in data set [6] is 44.6; in data set [10] it was 6.39. Further, in data set [7], the log partition coefficient (logP) is 2.54. Further, in data set [12], the RLU worked out at 4363.
On to `COc1ccc(CCN(C)CC#CCN2C(=O)[C@@H]3[C@H]4c5ccccc5[C@H](c5ccccc54)[C@@H]3C2=O)cc1OC`, for which the Activity result in data set [4], in [5], in data set [8] and in data set [11] was “Toxic” throughout. In addition, the outcome with HL60R [15] and with HL60R [16] was Active. The RLU in data set [12] is reported as 2612. Besides, the “inhibition (INH)” value in [14] is reported as “Not Active”.
